Experimental data published in ChEMBL document CHEMBL5329221, “A covalent fragment-based strategy targeting a novel cysteine to inhibit activity of mutant EGFR kinase” (RSC Med Chem, 2023).
Activity calls are given as the source filed them. The rule behind the calls is not given here.

Tests used:
[1] = target: Epidermal growth factor receptor (Homo sapiens) (UniProt P00533); test: Inhibition of wild type human EGFR assessed as decrease in substrate phosphorylation using Srctide as substrate preincubated for 15 mins followed by substrate addition in presence of 1mM of ATP and measured after 45 mins by microplate reader analysis; details: time 60.0 min
Outline: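 Wild-type EGFR at 800 ng/mL was preincubated 15 min with 1 µM compound in 100 mM HEPES pH 7.4, 0.003% Brij-35, 0.004% Tween-20, 1 mM DTT. Then 1 mM ATP, 1.5 µM Srctide, 10 mM MgCl2 and 10 mM MnCl2 were added for 45 min. Mobility-shift read.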

[2] = target: T1, Epidermal growth factor receptor (Homo sapiens, UniProt P00533, C797S/L858R/T790M); test: Inhibition of N-terminal His6-tagged human EGFR L858R/T790M/C797S mutant expressed in Sf9 cells assessed as decrease in substrate phosphorylation using Ulight-JAK1 peptide as substrate incubated for 1.5 hrs in presence of ATP by TR-FRET based LANCE Ultra kinase assay
Outline: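 LANCE Ultra TR-FRET assay with 0.25 nM EGFR_TM, 1 µM ATP, 50 nM ULight-JAK1 peptide, 50 mM HEPES pH 7.5, 10 mM MgCl2, 5 mM MnCl2, 1 mM DTT, 0.015% Brij35, 5% DMSO, 1.5 h at 23°C. EDTA stop, Eu-anti-pTyr PT66, 1 h. Signal is the 665/620 nm ratio, normalised to no-protein controls. IC50 from a four-parameter fit, otherwise % inhibition at the top concentration.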

[3] = system: Epidermal growth factor receptor (Homo sapiens), P00533 [L858R,C775S]; test: Binding affinity to N-terminal His6-tagged human EGFR L858R/C775S mutant expressed in Sf9 cells at pH 7.4 assessed as covalent adduct at +277 Da formation at 0.3 to 1 uM incubated for 1 hrs by LC-MS analysis; details: dose 0.3-1 µM
Outline: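 EGFR (694-1022) L858R or L858R/C775S as N-terminal His-GST fusions from Sf9 cells, purified by Ni affinity then SEC. Each protein at 0.5 mg/ml was incubated with compound (0.3, 1 or 3 µM) in 20 mM Tris-HCl pH 7.5, 150 mM NaCl, 1 mM TCEP, 5% glycerol, 1 h at room temperature. SDS was added to 1% final, samples boiled 95°C 10 min, then UHPLC-MS.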

[4] = target: T1, Epidermal growth factor receptor; test: Inhibition of N-terminal His6-tagged human EGFR L858R/T790M/C797S mutant expressed in Sf9 cells assessed as decrease in substrate phosphorylation incubated for 45 mins using Srctide as substrate in presence of 5uM of ATP by microplate reader analysis
[5] = target: T1, Epidermal growth factor receptor; test: (§1) Inhibition of N-terminal His6-tagged human EGFR L858R/T790M/C797S mutant expressed in Sf9 cells assessed as decrease in substrate phosphorylation using Srctide as substrate preincubated for 60 mins followed by substrate addition in presence of 5uM of ATP and measured after 45 mins by microplate reader analysis
[6] = target: T1, Epidermal growth factor receptor; test: Inhibition of N-terminal His6-tagged human EGFR L858R/T790M/C797S mutant expressed in Sf9 cells assessed as decrease in substrate phosphorylation incubated for 45 mins using Srctide as substrate in presence of 1mM of ATP by microplate reader analysis
Outline: (§2)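 Compound in DMSO was preincubated 0, 20 or 60 min with 250 pg/µL EGFR_TM (residues 694-1022) in 20 mM HEPES pH 7.4, 5 mM MgCl2, 1 mM MnCl2, 0.003% Brij-35, 0.004% Tween-20, 2 mM DTT. […] EDTA stop; phosphorylation read by mobility-shift chip, ex 488/em 530 nm.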

[7] = target: T1, Epidermal growth factor receptor; test: as §1, with “20” for “60”, “1mM” for “5uM”; outline: as §2
[8] = target: T1, Epidermal growth factor receptor; test: as §1, with “1mM” for “5uM”; outline: as §2
[9] = system: Epidermal growth factor receptor (Homo sapiens), P00533 [UNDEFINED MUTATION]; test: Inhibition of human EGFR d746-750/T790M/C797S mutant assessed as decrease in substrate phosphorylation using Srctide as substrate preincubated for 15 mins followed by substrate addition in presence of 1mM of ATP and measured after 45 mins by microplate reader analysis; details: time 60.0 min
Outline: (§3)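 Compound at 1 µM final, 15 min preincubation with mutant EGFR in mutant-EGFR buffer (5 mM MgCl2, 1 mM MnCl2) at 200 ng/mL for T790M/C797S/L858R, 180 ng/mL for d746-750/T790M, and 350 ng/mL for d746-750/T790M/C797S. Then 1 mM ATP plus 1.5 µM Srctide for 45 min. Mobility-shift read.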

[10] = system: Epidermal growth factor receptor (Homo sapiens), P00533 [L858R,T790M,C797S]; test: Inhibition of human EGFR T790M/C797S/L858R mutant assessed as decrease in substrate phosphorylation using Srctide as substrate preincubated for 15 mins followed by substrate addition in presence of 1mM of ATP and measured after 45 mins by microplate reader analysis; details: time 60.0 min; outline: as §3
[11] = system: Epidermal growth factor receptor (Homo sapiens), P00533 [UNDEFINED MUTATION]; test: Inhibition of human EGFR d746-750/T790M mutant assessed as decrease in substrate phosphorylation using Srctide as substrate preincubated for 15 mins followed by substrate addition in presence of 1mM of ATP and measured after 45 mins by microplate reader analysis; details: time 60.0 min; outline: as §3
[12] = system: Epidermal growth factor receptor (Homo sapiens), P00533 [L858R,T790M]; test: Inhibition of human EGFR T790M/L858R mutant assessed as decrease in substrate phosphorylation using Srctide as substrate preincubated for 15 mins followed by substrate addition in presence of 1mM of ATP and measured after 45 mins by microplate reader analysis; details: time 60.0 min
Outline: (§4)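 Panel format: compound at 1 µM final was preincubated 15 min with kinase in 20 mM HEPES pH 7.4, 5 mM MgCl2, 1 mM MnCl2, 0.003% Brij-35, 0.004% Tween-20, 2 mM DTT. ATP (1 mM) and Srctide (1.5 µM) were then added for 45 min. EDTA stop; mobility-shift read, ex 488/em 530 nm.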

[13] = system: Epidermal growth factor receptor (Homo sapiens), P00533 [UNDEFINED MUTATION]; test: Inhibition of human EGFR d746-750 mutant assessed as decrease in substrate phosphorylation using Srctide as substrate preincubated for 15 mins followed by substrate addition in presence of 1mM of ATP and measured after 45 mins by microplate reader analysis; details: time 60.0 min; outline: as §4
[14] = system: Epidermal growth factor receptor (Homo sapiens), P00533 [L858R]; test: Inhibition of human EGFR L858R mutant assessed as decrease in substrate phosphorylation using Srctide as substrate preincubated for 15 mins followed by substrate addition in presence of 1mM of ATP and measured after 45 mins by microplate reader analysis; details: time 60.0 min; outline: as §4

For `C=CC(=O)Nc1cc(-c2cn(C)c3ccccc23)ncn1`, the inhibition [1] was > 80%, the IC50 [2] was 900 nM and the Activity [3] was “Active”. The IC50 [4] was 599 nM, the IC50 [5] was 167 nM and the IC50 [6] was 1300 nM. The IC50 [7] was 251 nM, the IC50 [8] was 150 nM and the inhibition [9] was > 80%. For the same molecule, the inhibition [10] was > 80%, the inhibition [11] was > 80% and the inhibition [12] was > 80%. For the same molecule, the inhibition [13] was > 80% and the inhibition [14] was > 80%.
